Source: PubChem BioAssay (Johns Hopkins Ion Channel Center)
TRPC6 inhibitor – inhibitors of mouse TRPC6 channel. Q61143. HEK293-TRPC6, membrane potential dye, ACh-evoked depolarization; hits give low values. B-score at 10 µM. actives 1.1% (n = 310,000);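 active means B-score under library mean minus 3 SD, initial fluorescence not abnormally high, positive integrated signal ratio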;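 further: B-score derived from integrated fluorescence ratio over the kinetic read; more negative B-score means stronger inhibition of depolarization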
Target sequence (Q61143 whole entry, looked up): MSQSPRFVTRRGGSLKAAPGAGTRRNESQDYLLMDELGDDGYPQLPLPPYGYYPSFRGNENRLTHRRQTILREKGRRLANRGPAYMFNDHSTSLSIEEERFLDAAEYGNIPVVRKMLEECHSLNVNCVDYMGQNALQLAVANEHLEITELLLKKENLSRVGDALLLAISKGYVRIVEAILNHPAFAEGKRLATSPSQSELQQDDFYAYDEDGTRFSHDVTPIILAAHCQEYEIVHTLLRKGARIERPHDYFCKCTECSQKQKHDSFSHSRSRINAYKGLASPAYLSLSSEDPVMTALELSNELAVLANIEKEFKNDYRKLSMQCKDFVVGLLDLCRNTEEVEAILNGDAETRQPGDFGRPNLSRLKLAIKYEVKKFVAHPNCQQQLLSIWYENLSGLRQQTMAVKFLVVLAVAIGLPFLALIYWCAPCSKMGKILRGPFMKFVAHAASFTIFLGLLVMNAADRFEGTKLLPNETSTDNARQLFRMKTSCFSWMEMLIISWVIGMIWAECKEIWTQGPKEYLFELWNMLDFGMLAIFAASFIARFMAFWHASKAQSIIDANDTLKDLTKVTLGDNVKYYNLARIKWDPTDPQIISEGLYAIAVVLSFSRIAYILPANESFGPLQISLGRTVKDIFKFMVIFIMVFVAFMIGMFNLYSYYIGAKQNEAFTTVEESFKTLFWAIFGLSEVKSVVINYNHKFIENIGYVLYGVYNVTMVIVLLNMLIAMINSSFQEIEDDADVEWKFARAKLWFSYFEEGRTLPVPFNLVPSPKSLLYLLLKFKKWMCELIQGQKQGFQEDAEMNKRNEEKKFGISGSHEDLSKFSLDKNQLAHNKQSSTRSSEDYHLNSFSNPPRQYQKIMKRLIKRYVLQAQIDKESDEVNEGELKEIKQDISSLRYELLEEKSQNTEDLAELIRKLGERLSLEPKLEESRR
TRPC4 act – opens the mouse TRPC4 cation channel. Q9QUQ5. HEK293 TRPC4beta/mu-opioid, Fluo4 calcium fluorescence; hits give high values. B-score at 10 µM. actives 0.49% (n = 310,000). AID 2237;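 active means B-score above 5 SD of library B-scores, and initial fluorescence ratio not above library mean plus 5 SD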;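 further: positive B-score marks a calcium rise read as TRPC4 activation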
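Material: HEK293 stable line with TRPC4beta plus mu-opioid receptor; technique: Fluo4 calcium-sensitive dye fluorescence, kinetic, 1 Hz baseline; timing: Fluo4 dye loading 45 min at room temperature, 110 s recording; controls: assay buffer as low control, maximal DAMGO as high control; read-out: integrated baseline-normalised fluorescence ratio, converted to per-well B score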
TRPC6 act – mouse TRPC6 channel activation; Q61143; HEK293-TRPC6 membrane potential dye fluorescence; hits give high values; B-score at 10 µM; actives 0.13% (n = 310,000);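 active means B-score of the integrated fluorescence ratio above library mean plus 3 SD, and starting fluorescence ratio within library mean plus 5 SD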;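 further: higher score means more depolarization so channel activation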
TRPC4 block – blocks the mouse TRPC4 cation channel; B-score at 10 µM; Q9QUQ5; HEK293 TRPC4beta/mu-opioid, DAMGO-evoked Fluo4 calcium flux; hits give low values; actives 0.39% (n = 300,000);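 active means B-score over 3 SD under the library average, no early fluorescence shift, positive overall ratio signal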
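Assay system: Stable TRPC4beta/mu-opioid receptor HEK293 cells | Reagent: DAMGO in two steps, submaximal then maximal | Compound dosing: Single concentration per test compound | Signal: Fluo4 Ca2+ flux fluorescence | Evaluation: Per-well B score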
TRPC4 PAM – allosteric potentiators of mouse TRPC4 channel; AID 2227; B-score at 10 µM; HEK293 TRPC4beta/mu-opioid, DAMGO EC20, Fluo-4 Ca2+ flux; hits give high values; actives 0.42% (n = 310,000);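 active means B-score of calcium response area above 5 SD of library B-scores, with initial fluorescence ratio within 5 SD of library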;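 further: B-score of integrated fluorescence ratio over time as area under calcium response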
Starred values were filed as active, the others as inactive; i = inactive; nt = no result given. Shown are actives, neighbours in structure and some others; about 2.3% of the full set was active somewhere.

SMILES	TRPC6 inhibitor	TRPC4 act	TRPC6 act	TRPC4 block	TRPC4 PAM
Cc1cc2[nH]c3ccccc3c2c(C)n1	i	i	i	-7*	i
COCC(C)NC(C(=O)Nc1ccc(Cl)c([N+](=O)[O-])c1)c1ccccc1 (centres undefined)	i	i	i	-7*	i
CN(C(=O)c1ccc(OC2CCN(CCc3ccccc3)CC2)cc1)C1CCCCC1	i	i	i	-6*	i
Cc1nn(-c2nc3ccccc3n2Cc2ccccc2)c2c1C(=O)CC(C)(C)C2	i	i	i	-6*	i
O=C(C1=C[C@H](c2ccc(C(F)(F)F)cc2)C[C@H](OCCCCO)O1)N1CCN(Cc2ccccc2)CC1	i	186*	i	i	i
Cc1ccc2occ(/C=N/NC(=O)[C@@H](N)Cc3ccccc3)c(=O)c2c1	i	i	i	i	12*
COc1cccc(C(=O)NCC(c2ccco2)N2CCOCC2)c1 (centres undefined)	i	i	i	i	i
COc1ccc(/C(N)=N/OC(=O)C2CCCCC2)cc1	i	i	i	i	i
COc1ccc(N(CC(=O)N2CCN(c3ccc(Cl)cc3)CC2)S(=O)(=O)c2c(C)n[nH]c2C)cc1	i	i	i	i	i
COc1ccc(C(CNC(=O)c2cccc(S(=O)(=O)NCc3ccccc3)c2)N(C)C)cc1 (centres undefined)	i	159*	i	i	i
O=C(Cc1cn(Cc2cccc(Cl)c2)c2ccccc12)N1CCCC1	i	i	i	i	16*
c1ccc2[nH]c(CCCCc3nc4ccccc4[nH]3)nc2c1	i	i	i	-6*	i
Cc1cc(N2CCCCC2)nc(NCc2ccccc2)n1	i	47*	i	i	12*
O=C(Nc1cccc(-c2cccc(F)c2)c1)C1CCN(C2CCOCC2)CC1	i	i	i	i	i
Cc1ccccc1CC(=O)NC1CCCc2ccccc21 (centres undefined)	i	i	i	i	i
COc1cc2nc(C3CCC3)nc(N3CCN(c4ccccc4OC)CC3)c2cc1OC	i	i	i	i	i
Cc1ccc(C(C)C)cc1OCCCCN1CCCC1	i	i	i	i	26*
CC(=O)NC(CC(=O)Nc1ccc2c(c1)OCCO2)c1ccccc1 (centres undefined)	i	i	i	i	i
CCOC(=O)C1(Cc2cccc(F)c2)CCN(Cc2cn(CC)nc2C)CC1	i	78*	i	i	i
Cc1cc(Nc2ccc(Cl)cc2)nc(NCc2ccccc2)n1	i	i	i	i	i
COc1ccc(N(CC(=O)NC2CCCCCC2)S(=O)(=O)c2ccc(C)cc2)cc1OC	i	i	i	i	i
CCN1CCN(C(=O)N(CC(=O)Nc2ccc(C(N)=O)cc2)S(=O)(=O)c2ccc(C)cc2)CC1	i	i	i	-6*	i
Nc1cc2c3c(cccc3c1)C(=O)N(CCN1CCCC1)C2=O	i	i	i	i	i
COc1ccc(N2CCN(C3CCCN(C(=O)CN4CCCC4=O)C3)CC2)cc1 (centres undefined)	i	i	i	i	i
O=C(Nc1ccc(Nc2ccccc2)cc1)c1ccc(Br)o1	i	i	i	i	13*
SMILES	TRPC6 inhibitor	TRPC4 act	TRPC6 act	TRPC4 block	TRPC4 PAM
CN(C)CCCN(C(=O)c1ccc(S(=O)(=O)N2CCCCCC2)cc1)c1nc2ccc(F)cc2s1	i	336*	i	i	i
CCCCCCn1c(N2CCN(c3ccccc3)CC2)nc2c1c(=O)n(C)c(=O)n2C	i	i	i	i	94*
CC1CCN(C(=O)CCNS(=O)(=O)c2ccc3c(c2)oc(=O)n3C)CC1	i	i	i	i	i
COc1ccc(CNC(=O)C2CCN(S(=O)(=O)c3ccc4c(c3)CC(C)N4C(C)=O)CC2)cc1 (centres undefined)	i	i	i	i	i
COc1ccc(C(=O)/C=C/c2ccc(OC)c(Cn3nnc4ccccc43)c2)cc1	i	i	i	i	i
Cn1cccc1C(=O)NC1CCCCC1	i	i	i	i	i
CC1Nc2ncnc(N3CCN(c4ccccc4)CC3)c2N(Cc2ccc(Br)cc2)C1=O (centres undefined)	i	i	i	i	i
COc1cccc(C2NC(=O)NC(C)=C2C(=O)OCC2CCCCC2)c1 (centres undefined)	i	i	i	i	i
O=C(N/N=C/c1c(O)ccc2ccccc12)c1cccc(C(F)(F)F)c1	i	i	i	i	12*
